Compounds with a hit are over-represented: about 2.2% of the library has one in this group of screens.
STEP block: blocks human striatal-enriched tyrosine phosphatase | inhibition, % at 20 µM | recombinant STEP, OMFP fluorogenic substrate, fluorescence | 360,000 compounds, 0.25% hits;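 active = inhibition at 20 µM, scaled per plate between control wells, above about 37%, limit read from the data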
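Also added – OMFP at 25 µM · Test system – STEP tyrosine phosphatase · Technique – FITC-channel fluorescence of OMFP product · Schedule – 20 min at room temperature, dark · Evaluation – control-normalized % inhibition with plate pattern correction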
GRK2 aptamer HTS: human GRK2 inhibition via aptamer displacement; P25098; bead flow cytometry, FAM-aptamer displacement from GRK2; inhibition of aptamer binding, % at 10 µM; 330,000 compounds, 0.59% hits;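 active = inhibition of aptamer binding above 40%, roughly 3 SD of noise, on plates passing a quality check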;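 note: median bead fluorescence of bound FAM aptamer so fluorescent compounds give negative values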
LMPTP block: blocks human LMPTP phosphatase. recombinant LMPTP-A, OMFP fluorogenic substrate, fluorescence intensity. inhibition, % at 20 µM. P24666. 360,000 compounds, 0.22% hits;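 active = compounds that cut the enzyme signal by at least half of the control window in the single-dose screen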
Target sequence (P24666 whole entry, looked up): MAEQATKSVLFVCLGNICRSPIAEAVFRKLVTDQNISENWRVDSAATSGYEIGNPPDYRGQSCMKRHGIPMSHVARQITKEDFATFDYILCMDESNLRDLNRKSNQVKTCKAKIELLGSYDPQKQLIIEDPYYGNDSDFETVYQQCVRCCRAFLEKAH
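Assay system: LMPTP-A enzyme. Input: 0.625 nM LMPTP-A final. Probe or stimulus: 400 µM OMFP. Compound dosing: single 20 µM dose. Schedule: 50 min dark incubation at room temperature. Detection: fluorescence intensity of OMFP turnover product. Read-out: percent inhibition versus substrate-only and uninhibited controls. Benchmarks: no-enzyme low control, uninhibited high control.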
Scp-1 inhibitor: blocks human Scp-1 phosphatase activity. Recombinant Scp1, phosphopeptide, malachite green phosphate absorbance. inhibition, % at 20 µM. 340,000 compounds, 0.88% hits. AID 493091;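 active = inhibition above about 50% at 20 µM, limit read from the data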
Target sequence (Q9GZU7 76-261 limits assumed): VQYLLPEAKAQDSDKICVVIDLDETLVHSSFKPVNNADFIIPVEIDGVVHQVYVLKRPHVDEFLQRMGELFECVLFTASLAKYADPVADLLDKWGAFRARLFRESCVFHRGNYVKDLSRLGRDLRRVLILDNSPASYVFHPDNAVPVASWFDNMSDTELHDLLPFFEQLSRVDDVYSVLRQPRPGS
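Assay system: SCP-1 catalytic fragment, aa 76-261 | Buffer or medium: Tris acetate buffer pH 5.5 with MgCl2 and Tween-20 | Compound: One concentration, 20 µM, with 1.0% DMSO | Also added: Phospho 17-mer peptide substrate | Signal: Absorbance at 630 nm | Incubation: 45 min enzyme reaction at room temperature | Measure: % inhibition of SCP-1 phosphate liberation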
DNMT1 block: inhibitors of human DNMT1. DNMT1 molecular beacon, Hinp1I cleavage, fluorescence. inhibition (reported as % activation of signal), % at 10 µM. 360,000 compounds, 0.83% hits. AID 588458; in the data active = inhibition above about 50%
SUMO1 PPI mod: SUMO1-SIM interaction modulation | SUMO1 binding to a labelled peptide, TR-FRET, 1 h | 360,000 compounds, 0.33% hits | AID 602429 | inhibition, % at 20 µM; in the data active = inhibition above about 37%
Target sequence (P63165 whole entry, looked up): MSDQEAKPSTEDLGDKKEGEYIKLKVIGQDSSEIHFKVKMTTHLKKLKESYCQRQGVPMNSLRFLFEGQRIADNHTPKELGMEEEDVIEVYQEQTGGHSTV
DNMT1 interf DR: beacon fluorescence artifact, dose response counter-screen | shares compounds with DNMT1 block | IC50, µM | 200 tested, under 10 active | molecular beacon fluorescence, spectral interference counter-screen; call rule not given here
DNMT1 inh conf: confirmation of human DNMT1 inhibitors; shares compounds with DNMT1 block; DNMT1 molecular beacon HinP1I cleavage, fluorescence; inhibition, % at 10 µM; 2,300 compounds, 8% hits;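 active = average inhibition of at least 30% in the single-concentration confirmation test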
DNMT1 interf: counter-screen for DNMT1 inhibitors: spectral interference. shares compounds with DNMT1 block. DNMT1 molecular beacon spectral interference counterscreen, fluorescence 485/520. activation (fluorescence interference), % at 10 µM. 2,300 compounds, 1% hits. AID 602387;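 active = activation of at least 30% at 10 µM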;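 note: DNMT1 catalytic domain with a HinP1I cleavage step and a FAM/dabcyl DNA beacon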
Hits are given with their value; - = inactive; . = not tested or not shown.

SMILES | STEP block | GRK2 aptamer HTS | LMPTP block | Scp-1 inhibitor | DNMT1 block | SUMO1 PPI mod | DNMT1 inh conf | DNMT1 interf | others
O=C(CCCOc1ccccc1)N1CCN(S(=O)(=O)c2ccc(Cl)cc2)CC1 | - | - | - | - | - | - | . | .
NC(=O)CC(NC(=O)Cc1cccc2ccccc12)c1ccc(NC2CCCC2)c([N+](=O)[O-])c1 (stereo not drawn) | - | . | - | - | - | - | . | .
COc1cccc(CN(C)C(=O)c2ccc(S(=O)(=O)Nc3cccc(C)c3C)cc2)c1OC | - | . | - | . | - | - | . | .
COc1ccc(/C=C/C(=O)Oc2ccc(/C=N\NC(=O)c3ccc(F)cc3)cc2)cc1 | - | - | - | - | - | - | . | .
CCOC(=O)C1C(=O)CC(=O)CC1CC(C)SCC (stereo not drawn) | - | - | - | - | 79 | - | - | -
Cc1sc2ncnc(NC(C)C(=O)O)c2c1C (stereo not drawn) | - | - | - | - | 55 | - | - | -
COc1cc(/C=N/NC(=O)c2cc3c(ccc4ccccc43)o2)cc(OC)c1O | - | - | - | . | - | - | . | .
O=C(/C=C/[C@H]1O[C@@H](n2ccc(=O)[nH]c2=O)[C@H](O)[C@@H]1O)NCCN1CCOCC1 | - | . | - | . | - | - | . | .
c1ccc(-c2cc(-c3nnc4n3N=C(c3ccc5ccccc5c3)CS4)[nH]n2)cc1 | - | - | - | - | 55 | - | - | -
O=c1/c(=C/c2ccco2)sc2nc(-c3ccccc3Br)nn12 | - | - | - | - | - | - | . | .
O=C(NCc1ccccc1)C(C1CC1)n1c(CSCCOc2ccccc2)nc2ccccc21 (stereo not drawn) | . | . | - | . | . | - | . | .
CN(C)S(=O)(=O)c1cccc(NC(=O)COc2ccccc2C(=O)NCc2ccccc2)c1 | - | . | - | - | - | - | . | .
CCOc1ccccc1N1Cc2cc(C)c(C)cc2C1 | - | - | - | - | 54 | - | - | -
Cc1ccc(OCC(=O)NNC(=O)CSc2ncnc3sc(C)c(C)c23)cc1 | - | - | - | - | 54 | - | - | -
CCCc1c(C(=O)N/N=C/C=C/c2ccccc2)nnn1-c1nonc1N | - | . | - | . | 51 | - | - | -
CCc1nc2ccc(C(=O)N3CCN(c4ccccc4)CC3)cn2c1N(CCC(C)C)CCN(C)C | - | . | - | . | - | - | . | .
O=C(O)CCCCCN1C(=O)/C(=C/c2cn(-c3ccccc3)nc2-c2cccs2)SC1=S | - | . | - | - | 83 | 59 | 46 | - | DNMT1 interf DR=81
COc1cc(/C=C(/C#N)c2nc3ccccc3[nH]2)ccc1OCC(=O)Nc1ccccc1C | - | - | - | - | 52 | - | - | -
O=C(CSc1ccsc1[N+](=O)[O-])NCCc1ccc(Cl)cc1 | - | - | - | - | - | - | . | .
CC(C)NC(=O)C1(C)CN(S(C)(=O)=O)CC(=O)N1Cc1ccc2c(c1)OCO2 (stereo not drawn) | . | . | - | . | . | - | . | .
CN(C)CCOc1nc(-c2ccccc2)nc2c1oc1ccccc12 | - | - | - | - | 64.5 | - | 57.2 | - | DNMT1 interf DR=-
COc1ccc(-n2cccc2/C=C2/NC(=O)N(c3cccc(Cl)c3)C2=O)cc1 | - | - | - | - | - | - | . | .
O=C(O)C(c1ccccc1)N1C(=O)/C(=C\c2ccc(-c3ccc(Br)cc3)o2)SC1=S (stereo not drawn) | - | . | 64.7 | - | 92.7 | 90.8 | 93.0 | - | DNMT1 interf DR=47.4
CCCCn1nnnc1C(c1cc2ccccc2o1)N(CCC#N)Cc1ccccc1 (stereo not drawn) | . | . | - | . | . | - | . | .
CN(C)c1ccc(/C=N/NC(=O)c2ccc(NC(=O)c3ccccc3)cc2)cc1 | - | - | - | - | - | - | . | .
SMILES | STEP block | GRK2 aptamer HTS | LMPTP block | Scp-1 inhibitor | DNMT1 block | SUMO1 PPI mod | DNMT1 inh conf | DNMT1 interf | others
CCCCCCCCc1nnc(NC(=O)c2ccco2)s1 | - | - | - | - | 113 | - | 59 | - | DNMT1 interf DR=-
O=C(c1ccc(N2C(=O)CCC2=O)cc1)N1CCCSC1=Nc1ccccc1 | - | . | - | . | - | - | . | .
COc1ccc2oc(=O)c(C(=O)NCc3cccnc3)cc2c1 | - | - | - | - | 51 | - | - | -
CSc1sc(-c2n[nH]c(=S)n2C)c2c1C=CCC2 | - | - | 50 | - | 66 | - | - | -
CCc1c(Cl)nc(N)nc1Nc1ccccc1C | - | . | - | - | 75 | - | - | -
COC(=O)[C@]12CCCCC=C1N(Cc1cccc3ccccc13)C(=O)[C@H](CC(=O)NCC1CCCCC1)C2 | . | . | - | . | . | - | . | .
CCNC(=O)C1CCCN(C(=O)c2ccc3c(c2)CCO3)CC1 (stereo not drawn) | - | . | - | . | - | - | . | .
CCCCCCc1cc2cc(-c3nnc(-c4ccccc4OC)o3)c(=O)oc2cc1O | - | - | - | - | 100.3 | - | - | -
COc1ccc(NC(=O)CN(C)C(=O)c2cccc(Oc3ccccc3)c2)cc1 | - | - | - | - | - | - | . | .
COc1ccc2nc(NC(=O)c3cccc(-c4cc5ccccc5oc4=O)c3)sc2c1 | - | - | - | - | 58 | - | - | -
CCN(CC(=O)Nc1ccc(NC(C)=O)cc1)C(=O)c1ccc(N(C)S(=O)(=O)c2ccc(C)cc2)cc1 | - | . | - | - | - | - | . | .
Cc1ccc(/C=C2\SC(N3CCN(C(c4ccccc4)c4ccccc4)CC3)=NC2=O)o1 | - | - | - | - | 79 | - | - | -
Cc1ccc(Cn2c(SCc3cccnc3)nc3c2c(=O)n(C)c(=O)n3C)cc1 | - | - | - | - | 108 | - | - | -
O=C(O)C1CCCCC1C(=O)Nc1cc(Cl)ccc1Cl (stereo not drawn) | . | - | . | - | . | . | . | .
C=CC(=O)Nc1cccc(CN2C(=O)N(c3cc(OC)cc(OC)c3)Cc3cnc(NCCCCN(CC)CC)nc32)c1 | - | . | - | - | - | - | . | .
CCOC(=O)N1CCN(C(=O)C[C@@H]2C[C@@]3(C(=O)OC)CCCCC=C3N(Cc3cccc4ccccc34)C2=O)CC1 | . | . | - | . | . | - | . | .
NC(=O)CSc1nc2scc(-c3ccco3)c2c(=O)n1-c1ccccc1 | - | - | - | - | 50 | - | - | -
CCOC(=O)C1CCN(c2c(NCCCN3CCCCC3)c(=O)c2=O)CC1 | - | - | - | - | 92.8 | - | - | -
Cc1c(Br)cccc1NC(=O)C1(C)CCN1CCc1ccccc1 (stereo not drawn) | - | . | - | . | - | - | . | .
COc1ccc(N2CCCC2=O)cc1S(=O)(=O)N1CCOCC1 | - | . | - | . | 72.0 | - | - | -
CCCCNC(=O)c1[nH]c(C2CCNCC2)nc1-c1cccc(C(F)(F)F)c1 | . | . | - | . | . | - | . | .
CC1CCN(S(=O)(=O)c2ccc(-c3nnc(SCc4cccnc4)o3)cc2)CC1 | - | - | - | - | 55 | - | - | -
